The subject of experiment [1] is Enterococcus faecalis. The experiment in a line: Antibacterial activity against vancomycin and teicoplanin-sensitive Enterococcus faecalis ATCC 29212 after 18 hrs by broth microdilution method. The experiment is classed as functional. The settings on record: ATCC 29212, 18 h. On the technique in general: In broth dilution the organism is exposed to a series of concentrations in liquid medium.

Experiment [2] has as its system Bacillus subtilis. The experiment in a line: Antibacterial activity against Bacillus subtilis ATCC 6633 after 18 hrs by broth microdilution method. The note with it: ATCC 6633, 18 h. Type of experiment: functional.
The test system of experiment [3] is Influenza A virus. The experiment in a line: Antiviral activity against Influenza A virus (A/Puerto Rico/8/34(H1N1)) assessed as inhibition of virus-induced cytopathic effect by cell-based assay. Type of experiment: functional, organism-based, A/Puerto Rico/8/1934(H1N1). An outline of the steps: (§1)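 Virus-induced cytopathic effect is scored visually in infected cell cultures. EC50 is defined as the compound concentration producing 50% inhibition of the CPE. A compound is recorded as not active when there is no inhibition at the highest concentration tested or at a subtoxic concentration.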

In experiment [4] the test system is Staphylococcus epidermidis. The experiment in a line: Antibacterial activity against Staphylococcus epidermidis after 18 hrs by broth microdilution method. Type of experiment: functional.
Experiment [5] has as its system Influenza A virus. The experiment in a line: Antiviral activity against Influenza A virus (A/Puerto Rico/8/34(H1N1)) assessed as cell viability by cell-based MTS assay. Type of experiment: functional, organism-based. The note with it: A/Puerto Rico/8/1934(H1N1). An outline of the steps:
(§2)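 Cell-based influenza assay. The read-out is cell viability by the colorimetric formazan-based MTS assay. EC50 is the concentration giving 50% inhibition of the virus-induced cytopathic effect.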
(In general: Tetrazolium dyes change colour on reduction, which living cells bring about.)

The test system of experiment [6] is H3N2 subtype. The experiment in a line: Antiviral activity against Influenza A virus (A/Hong Kong/7/87(H3N2)) assessed as cell viability by cell-based MTS assay. Type of experiment: functional, organism-based. The note with it: A/Hong Kong/7/1987(H3N2). An outline of the steps:
as §2

Experiment [7] deals with Staphylococcus aureus. The experiment in a line: Antibacterial activity against methicillin-sensitive Staphylococcus aureus ATCC 29213 after 18 hrs by broth microdilution method. The experiment is classed as functional. The settings on record: ATCC 29213, 18 h.
Experiment [8] concerns Enterococcus faecalis. The experiment in a line: Antibacterial activity against vancomycin and teicoplanin-resistant Enterococcus faecalis 15376 harboring vanA gene after 18 hrs by broth microdilution method. The experiment is classed as functional. The note with it: Enterococcus faecalis, 15376, 18 h.
For experiment [9], the system named is Staphylococcus aureus. The experiment in a line: Antibacterial activity against methicillin-sensitive Staphylococcus aureus ATCC 33591 after 18 hrs by broth microdilution method. The experiment is classed as functional. The settings on record: ATCC 33591, 18 h.
In experiment [10] the test system is Influenza B virus. The experiment in a line: Antiviral activity against Influenza B virus (B/Hong Kong/5/72) assessed as cell viability by cell-based MTS assay. Type of experiment: functional. The settings on record: B/Hong Kong/05/1972. An outline of the steps:
as §2

The test system of experiment [11] is Influenza B virus. The experiment in a line: Antiviral activity against Influenza B virus (B/Hong Kong/5/72) assessed as inhibition of virus-induced cytopathic effect by cell-based assay. Type of experiment: functional. The note with it: B/Hong Kong/05/1972. Summed up: as §1
(In general: Damage to the host cells serves as the signal in cytopathic effect assays.)

In experiment [12] the test system is Enterococcus faecalis. The experiment in a line: Antibacterial activity against vancomycin-resistant and teicoplanin-sensitive Enterococcus faecalis ATCC 51299 harboring vanB gene after 18 hrs by broth microdilution method. The experiment is classed as functional. The note with it: ATCC 51299, 18 h.
Experiment [13] concerns H3N2 subtype. The experiment in a line: Antiviral activity against Influenza A virus (A/Hong Kong/7/87(H3N2)) assessed as inhibition of virus-induced cytopathic effect by cell-based assay. The experiment is classed as functional, organism-based. The settings on record: A/Hong Kong/7/1987(H3N2). Summed up:
as §1

Experiment [14] has as its system Staphylococcus epidermidis. The experiment in a line: Antibacterial activity against biofilm of Staphylococcus epidermidis ATCC 35984 after 18 hrs by broth microdilution method. Type of experiment: functional. The settings on record: RP62A.
Experiment [15] relates to Influenza B virus. The experiment in a line: Antiviral activity against Influenza B virus (B/Hong Kong/5/72) assessed as cell viability at subtoxic concentration by cell-based MTS assay. The experiment is classed as functional. The note with it: B/Hong Kong/05/1972.
Experiment [16] concerns Staphylococcus aureus. The experiment in a line: Bactericidal activity against methicillin-sensitive Staphylococcus aureus ATCC 29213 after overnight incubation. The experiment is classed as functional.
For experiment [17], the system named is Influenza A virus. The experiment in a line: Antiviral activity against Influenza A virus (A/Puerto Rico/8/34(H1N1)) assessed as inhibition of virus-induced cytopathic effect at highest concentration by cell-based assay. Type of experiment: functional, organism-based. The settings on record: A/Puerto Rico/8/1934(H1N1). Summed up:
as §1

The subject of experiment [18] is H3N2 subtype. The experiment in a line: Antiviral activity against Influenza A virus (A/Hong Kong/7/87(H3N2)) assessed as cell viability at subtoxic concentration by cell-based MTS assay. Type of experiment: functional, organism-based. The note with it: A/Hong Kong/7/1987(H3N2).
Experiment [19] has as its system Enterococcus faecalis. The experiment in a line: Bactericidal activity against vancomycin and teicoplanin-resistant Enterococcus faecalis 15376 harboring vanA gene after overnight incubation. Type of experiment: functional.
Experiment [20] concerns H3N2 subtype. The experiment in a line: Antiviral activity against Influenza A virus (A/Hong Kong/7/87(H3N2)) assessed as inhibition of virus-induced cytopathic effect at highest concentration by cell-based assay. Type of experiment: functional, organism-based. The note with it: A/Hong Kong/7/1987(H3N2). An outline of the steps: as §1
Experiment [21] concerns Staphylococcus aureus. The experiment in a line: Bactericidal activity against methicillin-sensitive Staphylococcus aureus ATCC 33591 after overnight incubation. Type of experiment: functional.
Experiment [22] relates to Influenza A virus. The experiment in a line: Antiviral activity against Influenza A virus (A/Puerto Rico/8/34(H1N1)) assessed as cell viability at subtoxic concentration by cell-based MTS assay. The experiment is classed as functional, organism-based. The note with it: A/Puerto Rico/8/1934(H1N1).
The test system of experiment [23] is Staphylococcus epidermidis. The experiment in a line: Bactericidal activity against Staphylococcus epidermidis after overnight incubation. Type of experiment: functional.
The test system of experiment [24] is Influenza B virus. The experiment in a line: Antiviral activity against Influenza B virus (B/Hong Kong/5/72) assessed as inhibition of virus-induced cytopathic effect at highest concentration by cell-based assay. The experiment is classed as functional. The settings on record: B/Hong Kong/05/1972. An outline of the steps:
as §1

Experiment [25] concerns Enterococcus faecalis. The experiment in a line: Bactericidal activity against vancomycin-resistant and teicoplanin-sensitive Enterococcus faecalis ATCC 51299 harboring vanB gene after overnight incubation. Type of experiment: functional.
Experiment [26] relates to Staphylococcus epidermidis. The experiment in a line: Bactericidal activity against biofilm of Staphylococcus epidermidis ATCC 35984 after overnight incubation. The experiment is classed as functional. The note with it: RP62A.
Experiment [27] relates to Bacillus subtilis. The experiment in a line: Bactericidal activity against Bacillus subtilis ATCC 6633 after overnight incubation. Type of experiment: functional.
Experiment [28] has as its system Enterococcus faecalis. The experiment in a line: Bactericidal activity against vancomycin and teicoplanin-sensitive Enterococcus faecalis ATCC 29212 after overnight incubation. Type of experiment: functional.
The mark [29] stands for this setting: Influenza A virus, A/Puerto Rico/8/1934(H1N1).

Results on five compounds are retold here after ChEMBL document CHEMBL1156074, “Diazo transfer-click reaction route to new, lipophilic teicoplanin and ristocetin aglycon derivatives with high antibacterial and anti-influenza virus activity: an aggregation and receptor binding study” (J Med Chem, 2009).

In brackets after ≈: the same amount, converted by molar mass. Activity calls are given as the source filed them. A value given as a limit tells only on which side of the number the result lay.

In general, EC50 refers to the concentration needed to bring the measured effect to its halfway point. Consider `CCCCCCCCCCOCc1cn([C@H]2C(=O)N[C@H]3C(=O)N[C@H](C(=O)N[C@H]4C(=O)N[C@H]5C(=O)N[C@H](C(=O)N[C@@H](C(=O)OC)c6cc(O)cc(O)c6-c6cc5ccc6O)[C@H](O)c5ccc(cc5)Oc5cc4cc(c5O)Oc4ccc(cc4)[C@H]3O)c3cc(O)c(C)c(c3)Oc3cc2ccc3O)nn1`, for which the MIC in experiment [1], in [2], in experiment [4], in experiment [7], in experiment [8] and in experiment [9] was more than 256 µg/mL in each case. Moreover, the MIC in experiment [12] and in experiment [14] was more than 256 µg/mL in each case. In addition, the concentration for a half-maximal effect (EC50) is 0.1 µM in experiment [3] (setting [29]); 0.1 µM in [5]; 0.5 µM in experiment [6]; 0.2 µM in experiment [10]; 0.2 µM in [11]; 0.2 µM in experiment [13].

In the case of `NC(=O)c1ncn([C@@H]2O[C@H](CO)[C@@H](O)[C@H]2O)n1` [RIBAVIRIN], the EC50 in experiment [3] worked out at 9 µM; in [5] it was 9.7 µM; in experiment [6], 6 µM; in [10], 3.6 µM; in experiment [11], 9 µM; in [13], 9 µM.

Take `COC(=O)[C@H]1NC(=O)[C@H]2NC(=O)[C@H](NC(=O)[C@@H]3NC(=O)[C@H]4NC(=O)[C@H](NC(=O)[C@H](N=[N+]=[N-])c5ccc(O)c(c5)Oc5cc4cc(O)c5C)[C@H](O)c4ccc(cc4)Oc4cc3cc(c4O)Oc3ccc(cc3)[C@H]2O)c2ccc(O)c(c2)-c2c(O)cc(O)cc21`: the EC50 in [3] (setting [29]) amounted to 9 µM; in experiment [5], 8.8 µM; in [6], 9.2 µM; in experiment [13], 20 µM.

Consider `CCCCCCCCCCOCc1cn([C@H]2C(=O)N[C@@H]3Cc4ccc(c(Cl)c4)Oc4cc5cc(c4O)Oc4ccc(cc4Cl)[C@@H](O[C@@H]4O[C@H](CO)[C@@H](O)[C@H](O)[C@H]4NC(C)=O)[C@@H]4NC(=O)[C@H](NC(=O)[C@@H]5NC(=O)[C@@H](NC3=O)c3cc(O)cc(c3)Oc3cc2ccc3O)c2ccc(O)c(c2)-c2c(O)cc(O)cc2[C@H](C(=O)OC)NC4=O)nn1`, for which the inhibition result in experiment [15], in experiment [17], in experiment [18], in experiment [20], in [22] and in experiment [24] was “inactive” each time. The MBC in experiment [16] amounted to 1 µg/mL (≈ 0.61 µM); in [19], 256 µg/mL (≈ 156 µM); in experiment [21], 0.5 µg/mL (≈ 0.305 µM); in experiment [23], 1 µg/mL (≈ 0.61 µM); in experiment [25], 128 µg/mL (≈ 78.1 µM); in [26], 1 µg/mL (≈ 0.61 µM). Besides, the MBC in experiment [27] worked out at 4 µg/mL (≈ 2.44 µM); in [28], 256 µg/mL (≈ 156 µM). Besides, the MIC in experiment [1] amounted to 2 µg/mL (≈ 1.22 µM); in experiment [2] it was 2 µg/mL (≈ 1.22 µM); in experiment [4], 1 µg/mL (≈ 0.61 µM); in experiment [7], 1 µg/mL (≈ 0.61 µM); in [8], 2 µg/mL (≈ 1.22 µM); in experiment [9] it was 0.5 µg/mL (≈ 0.305 µM). Besides, the MIC in experiment [12] came to 2 µg/mL (≈ 1.22 µM); in experiment [14], 1 µg/mL (≈ 0.61 µM).

Regarding `CC(N)C12CC3CC(CC(C3)C1)C2` (configuration not stated) [RIMANTADINE], the inhibition result in experiment [15] and in [24] was “inactive” each time. In addition, the concentration giving a half-maximal response (EC50) worked out at 10 µM in experiment [3] (setting [29]), 13 µM in experiment [5], 0.2 µM in experiment [6] and 0.1 µM in [13].
